Screens (PubChem BioAssay)
Efflux pump inh = inhibitors of Candida efflux pumps in yeast, primary screen, S. cerevisiae, Nile Red, multiplex. S. cerevisiae Candida pump triplex. inhibition, % at 10 µM. hit rate 0.44% among 330,000. AID 485275, 2010;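 active = plate passing quality check with inhibition over a set limit, or well fluorescence over plate mean plus 4 SD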;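 note: Nile Red retained in pooled yeast measured as flow cytometry median fluorescence; 0% = buffer negative control and 100% = Enniatin B positive control; higher means more Nile Red kept so more efflux inhibition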
Rtt109 HAT inh = inhibitors of C. albicans Rtt109/Vps75 HAT, primary screen, biochemical, ThioGlo CoA-SH fluorescence, plate reader | Histone acetyltransferase RTT109 (Candida albicans (strain SC5314 / ATCC MYA-2876)), … | purified Rtt109/Vps75, 4 h | inhibition, % at 34.9 µM | hit rate 0.16% among 330,000 | AID 540336, 2011;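 active = inhibition of at least 50% in every replicate; inconclusive = best replicate reaches 50% inhibition but some replicates fall short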
FGF22 binding = binders of human FGF22 protein, primary screen, FGF22 synaptogenesis inhibitor project, biophysical, thermal shift, single point. recombinant FGF22 thermal shift, SYPRO orange fluorescence; percent of sucrose octasulfate shift, DMSO zero. AID 651658, 2012. hit rate 1.5% among 340,000. activity (Tm shift, normalised), % at 9.99 µM. Fibroblast growth factor 22 (Homo sapiens), Q9HCT0;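 active = mean Tm shift, scaled 0 neutral to 100 positive control, at about 1.3% or above, every replicate too, limit read from the data; inconclusive = no clear call, values can overlap the other calls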
Target sequence (Q9HCT0 whole entry, looked up): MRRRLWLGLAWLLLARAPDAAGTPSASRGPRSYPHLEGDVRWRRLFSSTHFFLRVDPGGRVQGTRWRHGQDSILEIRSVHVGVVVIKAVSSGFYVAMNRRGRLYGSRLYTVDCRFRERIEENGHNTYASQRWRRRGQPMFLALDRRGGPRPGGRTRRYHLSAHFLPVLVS
ASAP1 GAP inh = inhibitors of human ASAP1 ArfGAP activity, primary screen, biochemical, fluorescence polarization | Arf-GAP with SH3 domain, ANK repeat and PH domain-containing protein 1 (Homo sapiens), … | ASAP1-stimulated ARF1 GTP hydrolysis, GDP FP detection | inhibition, % at 16.5 µM | hit rate 0.19% among 360,000; in the data active = inhibition above about 25%;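 note: 0% = vehicle with enzyme and substrate and 100% = no enzyme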
Target sequence (Q9ULH1 325-724 limits assumed): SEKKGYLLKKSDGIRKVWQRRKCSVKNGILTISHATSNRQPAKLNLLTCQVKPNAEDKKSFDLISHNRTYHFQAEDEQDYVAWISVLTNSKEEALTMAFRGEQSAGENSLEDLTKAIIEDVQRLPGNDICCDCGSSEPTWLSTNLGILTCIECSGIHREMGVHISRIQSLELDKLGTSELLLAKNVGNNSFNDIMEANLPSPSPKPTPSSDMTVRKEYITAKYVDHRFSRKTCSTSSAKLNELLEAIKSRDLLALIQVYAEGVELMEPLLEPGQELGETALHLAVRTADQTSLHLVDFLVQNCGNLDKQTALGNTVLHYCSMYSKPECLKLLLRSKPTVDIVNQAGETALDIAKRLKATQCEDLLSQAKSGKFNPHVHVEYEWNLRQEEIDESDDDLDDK
ARFGAP1 inhibitor = inhibitors of rat ARFGAP1 GAP activity, primary screen, biochemical, fluorescence polarization, GDP tracer; ADP-ribosylation factor GTPase-activating protein 1 (Rattus norvegicus), Q62848; Arfgap1-stimulated ARF1 GTP hydrolysis, GDP FP detection; inhibition, % at 16.5 µM; hit rate 0.26% among 360,000; AID 651572, 2012;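 active = inhibition above a per-plate limit, mean inhibition of low control wells plus 3 SD, cut at about 25% in these data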;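 note: 0% = DMSO wells with enzyme and 100% = wells lacking Arfgap1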
Target sequence (Q62848 1-136 limits assumed): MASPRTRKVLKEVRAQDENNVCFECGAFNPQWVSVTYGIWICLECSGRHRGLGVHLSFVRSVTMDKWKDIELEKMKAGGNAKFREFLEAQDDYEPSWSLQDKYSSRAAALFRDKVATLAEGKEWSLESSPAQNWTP
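Material: rat Arfgap1 GAP domain (His6, aa 1-136), purified enzyme. Also added: human ARF1(Δ1-17)-GTP substrate. Compound dosing: 16.5 µM single point, 1.26% DMSO. Timing: enzyme reaction 120 min at 25 °C after 20 min preincubation. Signal: GDP detection by fluorescence polarization. Read-out basis: percent inhibition of GAP-stimulated GDP formation, scaled between DMSO and no-Arfgap1 medians.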
* = called active by the depositor; ? = inconclusive; / = no result given. A selection: hits, their analogues and other compounds. The true share with any hit is near 1.9%.

SMILES | Efflux pump inh | Rtt109 HAT inh | FGF22 binding | ASAP1 GAP inh | ARFGAP1 inhibitor
C#CCN1CCc2onc(-c3ccccc3OC)c2C1=O | / | / | 43.2* | -1.6 | 16.6
COc1ccc(OCC(=O)N/N=C(/C)Cc2ccccc2)cc1 | 0.0 | 0.9 | 0.1 | -4.0 | -5.8
O=C(NN1C(=O)/C(=C/C=C/c2ccco2)SC1=S)c1ccncc1 | 1.1* | / | -0.2 | -3.8 | -21.5
Cc1ccc(CNS(=O)(=O)c2ccc([N+](=O)[O-])cc2)cc1 | -0.1 | -2.6 | -0.2 | 3.6 | -5.9
COC(=O)c1sc(C(C)(C)C)cc1CS(=O)(=O)c1ccc(Cl)cc1 | -0.1 | -6.4 | 15.0* | -31.9 | -2.1
Cc1ccc(SCc2c(C(=O)N/N=C/c3ccc(C)o3)nnn2-c2nonc2N)cc1 | / | / | 0.1 | -0.1 | 2.5
Cc1ccc(C)c(NC(=O)CSc2nnc(-c3n[nH]c4ccccc34)o2)c1 | -0.1 | 1.4 | / | 7.0 | 11.1
COc1ccc(S(=O)(=O)NCCc2ccccn2)cc1 | 0.0 | 7.1 | 0.2 | 8.4 | 12.8
COc1ccccc1CN1C[C@@H]2C[C@@H](c3ccccc3OC)N3CCC[C@@]23C1=O | -0.1 | 2.4 | 0.1 | -0.5 | -8.4
COCCNS(=O)(=O)c1ccc2c(c1)C(=NO)c1cc(S(=O)(=O)NCCOC)ccc1-2 | 0.1 | 52.5* | 0.1 | 5.7 | 5.3
CCOC(=O)C1=C(C)NC(C)=C(C(=O)OCC)C1C(=O)OCC(=O)N1CCc2ccccc21 | 0.1 | -7.5 | / | -5.5 | 10.4
CCc1ccc(-c2cc(C(=O)N/N=C/c3ccco3)[nH]n2)cc1 | 0.3 | 1.6 | 43.2* | -6.3 | 7.7
C=CCn1c(SCC(=O)Nc2ccccc2-c2ccccc2)nc2cc(C(=O)O)ccc2c1=O | 0.0 | -11.1 | 43.3* | 8.4 | -1.4
O=C(O)c1ccc(/C=N/NC(=O)c2ccc(NS(=O)(=O)c3cccs3)cc2)cc1 | -0.1 | -3.5 | 0.2 | -8.0 | 8.6
COc1ccc(NS(=O)(=O)c2cc(NC(=O)CCSc3ccccc3)ccc2OC)cc1 | -0.1 | -6.3 | / | 0.3 | 11.0
COc1ccc(CNC(=O)CSc2nnc3c(n2)[nH]c2ccccc23)cc1 | 0.5 | 1.1 | -0.2 | 0.1 | -1.1
COC(=O)CNC(c1ccccc1)c1cc(Br)ccc1NC(C)=O (configuration not stated) | -0.2 | 1.9 | 43.1* | -8.1 | -2.6
O=C1Nc2ccccc2C1=NN1CCCCCC1 | / | 2.2 | / | -0.6 | 2.3
Cc1ccc(-c2cnc3c(c2)C(=O)N([C@@H](C)CO)C[C@@H](C)[C@H](CN(C)C(=O)c2ccccc2)O3)cc1 | / | / | -0.1 | / | /
COc1cccc(NC(=O)N(C)C[C@@H]2Oc3cc(C#Cc4ccccc4)ccc3S(=O)(=O)N([C@@H](C)CO)C[C@@H]2C)c1 | / | / | 1.4* | / | /
COCCN1C(=O)CC(NNC(=O)c2ccc(S(=O)(=O)N3CCCC3)cc2)C1=O (configuration not stated) | 0.0 | -11.8 | 43.3* | -6.4 | -1.0
COc1ccc2nc3ccccc3nc2c1NC(=O)c1ccccc1Cl | 0.1 | -1.8 | 42.9* | 12.4 | 6.4
CCN(CC)c1ccc(C(=O)NNC(=O)CCl)cc1 | 0.2 | 4.4 | 44.2* | -7.4 | 8.3
Cc1cc(C)n2nc(C(=O)NCc3ccco3)cc2n1 | 0.2 | 2.6 | 0.5 | -3.8 | 18.2
CCNC(=O)NC(=O)CSc1ccc2ccccc2c1 | 0.1 | 13.3 | 43.1* | 6.5 | -12.9
SMILES | Efflux pump inh | Rtt109 HAT inh | FGF22 binding | ASAP1 GAP inh | ARFGAP1 inhibitor
O=C1C2C3C=CC(CC3)C2S(=O)(=O)C2C3C=CC(CC3)C12 (configuration not stated) | / | / | 44.0* | 5.7 | 8.8
CC(=O)C1=C(O)C(=O)N(c2nccs2)C1c1ccccc1F (configuration not stated) | 0.0 | -25.7 | 0.2 | -4.2 | 7.2
COc1ccc(C(=O)N/C(=C\c2cc(OC)c(OC)cc2[N+](=O)[O-])C(=O)NCC(=O)O)cc1 | 0.0 | 2.3 | 43.2* | -1.6 | -0.1
COC(=O)c1ccc(N=NN2CCCCC2)cc1 | 0.2 | -5.5 | 0.1 | 9.1 | -3.5
Cc1noc(C)c1NC(=O)Nc1ccc2c(c1)C(=O)N([C@H](C)CO)C[C@H](C)[C@@H](CN(C)Cc1ccc(-c3ccccc3)cc1)O2 | / | / | 0.0 | / | /
CCN(C(=S)Nc1cc(S(=O)(=O)N2CCOCC2)ccc1Cl)c1cccc2ccccc12 | -0.2 | 2.7 | 0.2 | -4.0 | -5.0
CCNC(=O)NC(=O)CSc1nnc(-c2c[nH]c3ccccc23)o1 | -0.2 | 51.0* | -0.4 | -5.9 | 2.3
Cc1ccc(-n2nc3c(=O)n(CCCC(=O)NCCc4ccccc4)nc(C)c3c2C)cc1 | 0.3 | -6.4 | -0.1 | -2.4 | 0.1
CCOC(=O)c1c(C)[nH]c(C(=O)OCC(O)=C(C#N)c2nc3ccccc3[nH]2)c1C | / | 1.6 | 0.2 | 3.4 | 10.8
CC(=O)N(C[C@H]1N[C@H](CO)[C@H]1c1ccc(-c2ccccc2)cc1)C(C)C | / | / | -0.4 | / | /
O=c1[nH]c(=O)n(-c2ccc(F)cc2)c2c1C(C(F)(F)F)(C(F)(F)F)N=C(c1ccc(F)cc1)N2 | 0.1 | -5.4 | 1.9* | -2.3 | 15.2
CC(=O)NNC(=O)CCn1nnc2ccccc21 | -0.1 | -1.7 | 43.9* | -18.6 | -2.8
C/C(=N\Nc1ccc(Cl)cc1)c1c(O)cc(C)oc1=O | -0.1 | 5.6 | 43.0* | -2.4 | -18.5
CC(OC(=O)c1oc2ccccc2c1COc1ccccc1)C(=O)NC(N)=O (configuration not stated) | -0.1 | 5.7 | 43.2* | -3.4 | -8.1
COc1ccc(-n2c(=O)/c(=C\c3cccs3)s/c2=C(/C#N)C(=O)NCCN2CCOCC2)cc1 | 0.4 | -3.6 | 43.4* | -9.2 | -5.0
COc1ccc(CC(=O)NCc2nnc(SCc3ccc(C)cc3)n2C)cc1 | -0.1 | 1.7 | 43.3* | 0.2 | 3.2
COc1ccc(NC(=O)Nc2cccc3c2O[C@@H](CN(C)C(=O)Nc2ccc(F)cc2)[C@H](C)CN([C@H](C)CO)C3=O)cc1 | / | / | -0.4 | / | /
CN(C)S(=O)(=O)c1ccc(C(=O)OCc2ccc([N+](=O)[O-])cc2)cc1 | 0.1 | -4.8 | 44.1* | 12.7 | 4.0
Cc1ccc(C2=NN(S(=O)(=O)c3ccccc3)C(c3ccccc3O)C2)cc1 (configuration not stated) | / | / | 43.6* | 10.2 | 10.1
Fc1cc(Br)ccc1NC(=S)NCCc1ccccc1 | 0.1 | 4.7 | 1.8* | -3.3 | 14.8
CC(C)NC(=O)N(C)C[C@@H]1Oc2c(NC(=O)Nc3ccc4c(c3)OCO4)cccc2C(=O)N([C@H](C)CO)C[C@@H]1C | / | / | -0.1 | / | /
COc1ccc(NC(=O)Nc2ccc3c(c2)CC(=O)N([C@H](C)CO)C[C@@H](C)[C@H](CN(C)S(=O)(=O)c2ccccc2)O3)cc1 | / | / | -0.7 | / | /
